Laboratory results taken from ChEMBL document CHEMBL5649168, “Discovery of a selective catalytic p300/CBP inhibitor that targets lineage-specific tumours” (Nature, 2017).
The source made the active and inactive calls. The calls are words filed in the database; no cut-off is given here.

Legend:
[1] = biological target: T1, CREB-binding protein/Histone acetyltransferase p300 (Homo sapiens, UniProt Q09472+Q92793); settings: 22Rv1, dose 0.3-3 mM
[2] = biological target: T2, Histone acetyltransferase p300 (Homo sapiens, UniProt Q09472); test: Inhibition of p300 HAT domain (unknown origin) using Biotin-C6-GRGKGGKGLGKGGAK as substrate pretreated with enzyme for 30 mins followed by incubation with substrate for 1 hr by radiometric scintillation proximity assay
T2 sequence (Q09472 whole entry, the tested form may be a part): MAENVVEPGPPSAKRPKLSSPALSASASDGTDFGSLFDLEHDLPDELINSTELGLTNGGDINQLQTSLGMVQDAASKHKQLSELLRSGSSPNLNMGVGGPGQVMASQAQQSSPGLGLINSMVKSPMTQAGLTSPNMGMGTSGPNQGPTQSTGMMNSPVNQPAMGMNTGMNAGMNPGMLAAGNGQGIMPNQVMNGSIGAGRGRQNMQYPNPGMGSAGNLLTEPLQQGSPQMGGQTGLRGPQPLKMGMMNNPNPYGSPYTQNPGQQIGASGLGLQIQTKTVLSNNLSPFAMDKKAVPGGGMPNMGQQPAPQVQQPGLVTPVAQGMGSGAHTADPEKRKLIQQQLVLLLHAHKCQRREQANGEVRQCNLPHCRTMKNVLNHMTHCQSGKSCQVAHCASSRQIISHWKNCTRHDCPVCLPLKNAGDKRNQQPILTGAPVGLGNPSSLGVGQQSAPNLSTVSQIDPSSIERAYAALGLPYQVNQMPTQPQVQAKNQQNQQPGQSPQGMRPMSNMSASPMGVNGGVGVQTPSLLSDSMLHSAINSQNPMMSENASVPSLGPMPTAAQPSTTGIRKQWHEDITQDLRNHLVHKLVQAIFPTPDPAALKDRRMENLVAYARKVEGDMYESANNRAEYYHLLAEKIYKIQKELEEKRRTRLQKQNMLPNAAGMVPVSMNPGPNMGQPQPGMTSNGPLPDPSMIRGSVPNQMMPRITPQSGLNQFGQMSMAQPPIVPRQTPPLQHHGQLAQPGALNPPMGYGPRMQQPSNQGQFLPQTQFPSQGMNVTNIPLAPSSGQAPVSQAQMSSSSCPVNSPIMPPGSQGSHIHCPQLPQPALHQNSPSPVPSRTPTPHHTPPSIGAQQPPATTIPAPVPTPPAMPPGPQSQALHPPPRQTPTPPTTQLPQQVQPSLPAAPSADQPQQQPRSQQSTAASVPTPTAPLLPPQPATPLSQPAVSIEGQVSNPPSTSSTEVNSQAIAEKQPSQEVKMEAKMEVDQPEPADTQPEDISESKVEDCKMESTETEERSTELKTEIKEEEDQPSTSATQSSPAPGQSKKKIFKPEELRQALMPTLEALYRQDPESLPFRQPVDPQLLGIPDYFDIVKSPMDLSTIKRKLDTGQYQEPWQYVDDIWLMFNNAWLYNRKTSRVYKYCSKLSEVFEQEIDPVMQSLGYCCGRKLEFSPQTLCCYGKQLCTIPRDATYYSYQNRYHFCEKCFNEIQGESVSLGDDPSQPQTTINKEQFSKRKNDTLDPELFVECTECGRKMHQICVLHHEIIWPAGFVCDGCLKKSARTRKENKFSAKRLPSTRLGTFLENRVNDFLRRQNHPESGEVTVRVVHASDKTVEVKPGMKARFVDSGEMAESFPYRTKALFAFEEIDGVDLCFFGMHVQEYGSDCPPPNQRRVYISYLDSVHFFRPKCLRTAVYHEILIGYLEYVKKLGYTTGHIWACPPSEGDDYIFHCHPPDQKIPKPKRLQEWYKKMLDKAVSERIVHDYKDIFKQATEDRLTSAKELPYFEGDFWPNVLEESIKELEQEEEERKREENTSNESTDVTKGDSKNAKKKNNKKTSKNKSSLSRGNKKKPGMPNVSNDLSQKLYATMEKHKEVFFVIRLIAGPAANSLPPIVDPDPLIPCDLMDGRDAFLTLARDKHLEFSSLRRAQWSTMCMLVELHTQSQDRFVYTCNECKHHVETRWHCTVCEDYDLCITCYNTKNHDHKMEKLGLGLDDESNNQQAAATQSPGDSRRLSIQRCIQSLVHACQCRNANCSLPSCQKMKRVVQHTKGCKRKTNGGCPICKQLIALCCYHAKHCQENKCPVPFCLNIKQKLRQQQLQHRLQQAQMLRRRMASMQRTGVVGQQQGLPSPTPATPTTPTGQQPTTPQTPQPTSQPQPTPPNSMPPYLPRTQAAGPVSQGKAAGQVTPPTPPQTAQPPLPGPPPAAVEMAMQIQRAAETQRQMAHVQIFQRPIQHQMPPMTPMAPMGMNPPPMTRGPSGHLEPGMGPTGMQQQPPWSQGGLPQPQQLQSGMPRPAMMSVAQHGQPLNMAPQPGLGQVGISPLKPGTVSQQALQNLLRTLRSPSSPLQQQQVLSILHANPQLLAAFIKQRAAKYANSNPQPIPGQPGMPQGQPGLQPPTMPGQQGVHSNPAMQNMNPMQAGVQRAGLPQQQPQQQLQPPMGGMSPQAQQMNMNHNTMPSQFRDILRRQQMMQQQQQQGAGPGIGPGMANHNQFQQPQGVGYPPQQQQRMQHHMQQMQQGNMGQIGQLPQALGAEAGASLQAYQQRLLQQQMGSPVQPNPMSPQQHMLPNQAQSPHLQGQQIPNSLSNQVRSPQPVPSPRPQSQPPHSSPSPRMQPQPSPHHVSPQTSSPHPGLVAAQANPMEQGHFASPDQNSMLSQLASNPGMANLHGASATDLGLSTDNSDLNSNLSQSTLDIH

[3] = biological target: T1, CREB-binding protein/Histone acetyltransferase p300; test: Inhibition of p300/CBP in human PC-3 cells assessed as reduction in H3K18Ac level incubated for 3 hrs by Hoechst 33342 staining based high content microscopy analysis; type: cell-based
[4] = biological target: MAO-A (Homo sapiens, UniProt P21397); test: Inhibition of MAO-A (unknown origin) at 10 uM by radioligand binding assay relative to control
[5] = biological target: T1, CREB-binding protein/Histone acetyltransferase p300; test: Inhibition of p300/CBP in human 22Rv1 cells assessed as reduction in H3K9Ac level incubated for 3 hrs by Hoechst 33342 staining based high content microscopy analysis; type: cell-based
Summary of the method: (§1)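 Cells received an 8-point half-log dilution series from 10 µM. They were then fixed in 10% formaldehyde (10 min, RT), permeabilised with 0.1% Triton X-100 and blocked with 1% BSA for 1 h. Primary antibodies were applied overnight at 4 °C, followed by Alexa488 anti-rabbit, Alexa555 anti-mouse and Hoechst 33342 for 1 h. Fifteen fields per well were imaged and average mean intensity taken. EC50 came from a sigmoidal fit.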

[6] = biological target: T2, Histone acetyltransferase p300; test: (§2) Inhibition of N-terminal 6His-Flag tagged p300-BHC domain (1036 to 1822 residues) (unknown origin) expressed in Sf9 cells using the Bac-to-Bac baculovirus system under EDTA-free condition using biotinylated synthetic Histone-H4 peptide incubated for 30 mins followed by substrate addition and measured after 1hr by TR-FRET assay
Summary of the method: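 TR-FRET acetylation of biotinylated histone H4 peptide. Buffer: 100 mM HEPES pH 7.9, 100 mM KCl, 40 µg/mL BSA, 1 mM DTT, 0.01% Triton X-100. The EDTA-free run used protein purified without EDTA and buffer without EDTA. Enzyme at 0.6 nM was preincubated 30 min with compound (3-fold series, 50 µM to 0.00075 µM). Substrates were 2 µM peptide and 0.5 µM acetyl-CoA, 1 h at room temperature. Read by Eu-anti-acetyl-H4 / ULight-streptavidin; IC50 from sigmoidal fit.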

[7] = biological target: T1, CREB-binding protein/Histone acetyltransferase p300; test: Inhibition of p300/CBP in human 22Rv1 cells assessed as reduction in H3K9Ac level incubated for 24 hrs by Hoechst 33342 staining based high content microscopy analysis; type: cell-based
Summary of the method: as §1

[8] = biological target: T1, CREB-binding protein/Histone acetyltransferase p300; test: Inhibition of p300/CBP in human PC-3 cells assessed as reduction in H3K9Ac level incubated for 3 hrs by Hoechst 33342 staining based high content microscopy analysis; type: cell-based
Summary of the method: (§3)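 PC-3 cells were plated overnight on collagen I-coated plates. They were treated with an 8-point half-log series from 10 µM, then fixed in 10% formaldehyde, permeabilized in 0.1% Triton X-100 and blocked in 1% BSA. Mean intensity was imaged over 15 fields per well; EC50 from sigmoidal fit.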

[9] = biological target: MAO-B (Homo sapiens, UniProt P27338); test: Inhibition of human recombinant MAO-B at 10 uM by radioligand binding assay relative to control
[10] = biological target: T1, CREB-binding protein/Histone acetyltransferase p300; test: Inhibition of p300/CBP in human 22Rv1 cells assessed as reduction in H3K18Ac level incubated for 1 hr by Hoechst 33342 staining based high content microscopy analysis; type: cell-based
Summary of the method: as §1

[11] = biological target: T1, CREB-binding protein/Histone acetyltransferase p300; test: Inhibition of p300/CBP in human 22Rv1 cells assessed as reduction in H3K18Ac level incubated for 3 hrs by Hoechst 33342 staining based high content microscopy analysis; type: cell-based
Summary of the method: as §1

[12] = biological target: T1, CREB-binding protein/Histone acetyltransferase p300; test: Inhibition of p300/CBP in human 22Rv1 cells assessed as reduction in H3K9Ac level incubated for 1 hr by Hoechst 33342 staining based high content microscopy analysis; type: cell-based
Summary of the method: as §1

[13] = biological target: T1, CREB-binding protein/Histone acetyltransferase p300; test: Inhibition of p300/CBP in human PC-3 cells assessed as reduction in H3K27Ac level incubated for 3 hrs by Hoechst 33342 staining based high content microscopy analysis; type: cell-based
Summary of the method: as §3

[14] = biological target: T1, CREB-binding protein/Histone acetyltransferase p300; test: Inhibition of p300/CBP in human 22Rv1 cells assessed as reduction in H3K18Ac level incubated for 24 hrs by Hoechst 33342 staining based high content microscopy analysis; type: cell-based
Summary of the method: as §1

[15] = biological target: T2, Histone acetyltransferase p300; test: Binding affinity to recombinant human p300 HAT domain expressed in Escherichia coli BL21-CodonPlus(DE3)-RIL cells assessed as dissociation constant using CMLVELHTQSQDRF as substrate by surface plasmon resonance analysis
[16] = biological target: CREB-binding protein (Homo sapiens, UniProt Q92793); test: as §2, with “CBP-BHC” for “p300-BHC”, “(1072” for “(1036”, “1859” for “1822”
Chain of CREB-binding protein (Q92793 whole entry): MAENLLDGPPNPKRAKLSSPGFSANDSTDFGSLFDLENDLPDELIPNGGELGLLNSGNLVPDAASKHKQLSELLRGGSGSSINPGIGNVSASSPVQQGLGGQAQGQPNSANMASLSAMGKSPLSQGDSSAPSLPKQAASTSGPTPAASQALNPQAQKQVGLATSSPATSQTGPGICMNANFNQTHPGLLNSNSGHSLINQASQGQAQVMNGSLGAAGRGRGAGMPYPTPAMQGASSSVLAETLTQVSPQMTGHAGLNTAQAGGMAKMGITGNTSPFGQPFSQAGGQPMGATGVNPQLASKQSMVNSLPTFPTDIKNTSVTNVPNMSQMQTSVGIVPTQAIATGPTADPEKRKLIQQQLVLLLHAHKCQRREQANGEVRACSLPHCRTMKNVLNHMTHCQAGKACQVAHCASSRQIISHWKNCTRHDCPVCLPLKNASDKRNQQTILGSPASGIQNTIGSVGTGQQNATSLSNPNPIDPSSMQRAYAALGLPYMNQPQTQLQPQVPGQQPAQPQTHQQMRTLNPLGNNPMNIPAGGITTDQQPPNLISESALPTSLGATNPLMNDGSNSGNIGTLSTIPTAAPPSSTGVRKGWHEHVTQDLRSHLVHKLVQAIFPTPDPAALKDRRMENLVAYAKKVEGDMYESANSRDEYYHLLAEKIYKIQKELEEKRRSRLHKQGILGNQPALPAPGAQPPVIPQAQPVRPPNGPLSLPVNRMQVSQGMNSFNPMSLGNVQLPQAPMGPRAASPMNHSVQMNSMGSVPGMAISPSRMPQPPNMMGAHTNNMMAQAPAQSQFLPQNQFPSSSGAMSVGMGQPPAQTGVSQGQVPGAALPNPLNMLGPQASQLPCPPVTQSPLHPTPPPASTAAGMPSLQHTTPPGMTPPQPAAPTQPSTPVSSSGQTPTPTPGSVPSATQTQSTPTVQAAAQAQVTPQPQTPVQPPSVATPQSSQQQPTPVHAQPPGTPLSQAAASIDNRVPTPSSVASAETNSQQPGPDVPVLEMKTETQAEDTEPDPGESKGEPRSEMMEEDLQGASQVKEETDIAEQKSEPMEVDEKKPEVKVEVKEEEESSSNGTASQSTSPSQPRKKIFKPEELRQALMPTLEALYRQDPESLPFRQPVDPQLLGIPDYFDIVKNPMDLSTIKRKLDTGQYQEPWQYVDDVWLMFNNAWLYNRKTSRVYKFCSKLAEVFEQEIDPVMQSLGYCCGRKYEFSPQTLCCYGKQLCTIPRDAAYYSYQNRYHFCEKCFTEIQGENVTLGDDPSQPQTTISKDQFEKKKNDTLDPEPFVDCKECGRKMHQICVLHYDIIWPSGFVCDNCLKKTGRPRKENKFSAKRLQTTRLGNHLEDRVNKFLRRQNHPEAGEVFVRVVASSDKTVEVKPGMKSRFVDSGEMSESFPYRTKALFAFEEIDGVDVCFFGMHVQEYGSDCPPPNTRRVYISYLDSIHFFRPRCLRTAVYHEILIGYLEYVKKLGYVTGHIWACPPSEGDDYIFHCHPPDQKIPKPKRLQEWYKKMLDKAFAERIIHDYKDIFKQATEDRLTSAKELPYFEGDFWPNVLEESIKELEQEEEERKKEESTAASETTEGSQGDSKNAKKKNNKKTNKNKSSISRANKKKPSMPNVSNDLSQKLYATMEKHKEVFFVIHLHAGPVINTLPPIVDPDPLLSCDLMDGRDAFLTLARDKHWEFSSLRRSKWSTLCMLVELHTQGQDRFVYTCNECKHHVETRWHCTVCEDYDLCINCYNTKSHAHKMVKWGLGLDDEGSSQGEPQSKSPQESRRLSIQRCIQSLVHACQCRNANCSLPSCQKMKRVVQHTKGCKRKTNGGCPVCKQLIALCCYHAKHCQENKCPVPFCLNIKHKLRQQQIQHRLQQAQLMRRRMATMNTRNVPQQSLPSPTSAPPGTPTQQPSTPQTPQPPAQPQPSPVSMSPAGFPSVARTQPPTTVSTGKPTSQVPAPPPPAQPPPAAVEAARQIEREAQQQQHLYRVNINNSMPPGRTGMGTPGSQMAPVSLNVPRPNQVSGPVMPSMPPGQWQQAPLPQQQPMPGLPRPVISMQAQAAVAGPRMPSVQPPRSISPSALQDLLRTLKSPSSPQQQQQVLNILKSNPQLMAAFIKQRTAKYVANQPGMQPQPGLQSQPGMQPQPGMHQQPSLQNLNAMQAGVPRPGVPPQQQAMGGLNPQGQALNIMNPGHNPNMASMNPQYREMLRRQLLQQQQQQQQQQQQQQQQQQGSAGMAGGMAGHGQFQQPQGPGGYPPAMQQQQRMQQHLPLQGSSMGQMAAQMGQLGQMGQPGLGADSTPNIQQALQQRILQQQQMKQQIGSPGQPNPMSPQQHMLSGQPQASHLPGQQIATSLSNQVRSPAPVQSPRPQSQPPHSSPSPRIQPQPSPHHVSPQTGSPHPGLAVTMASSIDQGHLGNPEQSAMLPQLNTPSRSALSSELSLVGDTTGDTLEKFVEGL

[17] = biological target: Ca2+ channel (L, dihydropyridine site) (Homo sapiens, UniProt O60840+Q01668+Q13698+Q13936); test: Inhibition of Ca2+ channel (L, dihydropyridine site) (unknown origin) at 10 uM by radioligand binding assay relative to control; type: protein assay
[18] = biological target: T1, CREB-binding protein/Histone acetyltransferase p300; test: Inhibition of p300/CBP in human 22Rv1 cells assessed as reduction in H3K27Ac level incubated for 24 hrs by Hoechst 33342 staining based high content microscopy analysis; type: cell-based
Summary of the method: as §1

T1 sequence (Q09472 whole entry, looked up, the tested form may be a part): as the sequence (Q09472 whole entry, the tested form may be a part) above
T1 sequence (Q92793 whole entry, looked up, the tested form may be a part): as the sequence (Q92793 whole entry) above

CNC(=O)c1ccc(N2C(=S)N(c3ccc(C#N)c(C(F)(F)F)c3)C(=O)C2(C)C)cc1F
inhibition [1]: inactive

C=C(C)[C@H](CC=C(C)C)C[C@]12C[C@H](CC=C(C)C)C(C)(C)[C@](CC=C(C)C)(C(=O)C(C(=O)c3ccc(O)c(O)c3)=C1O)C2=O
IC50 [2]: 5 µM

NS(=O)(=O)c1ccc(NC(=O)CN2C(=O)SC(=C3CCCCC3)C2=O)cc1
IC50 [2]: 11.5 µM

CNC(=O)Nc1ccc2c(c1)[C@@]1(CC2)OC(=O)N(CC(=O)N(Cc2ccc(F)cc2)[C@@H](C)C(F)(F)F)C1=O [A-486]
EC50 [3]: > 10 µM
inhibition at 10 µM [4]: 7%
INH [5]: > 10 µM
IC50 [6]: > 10 µM
INH [7]: > 10 µM
EC50 [8]: > 10 µM
inhibition [8]: inactive
inhibition at 10 µM [9]: 0%
INH [10]: > 10 µM
INH [11]: > 10 µM
INH [12]: > 10 µM
EC50 [13]: > 10 µM
inhibition [13]: inactive
IC50 [2]: > 50 µM
INH [14]: > 10 µM
Kd [15]: 20 µM
IC50 [16]: 9.03 µM
inhibition at 10 µM [17]: -3%
INH [18]: > 10 µM

CC(C1CC1)N(Cc1ccccc1)C(=O)CN1C(=O)NC(Cc2c[nH]c3ccccc23)C1=O (stereo not drawn)
IC50 [2]: 5.1 µM
